Paper PMC7953430 (Chemical Science, 2020)
Where “and” joins values, the source holds several entries; their conditions need not be identical. Equal values may be shown once. Read-outs that look alike come from different tables or passages of the source. Each block holds one compound with its values, some of them ahead of it.

Assays:
[1] = Solubility in high ionic strength solvents; format: physicochemical; settings: DPBS, media
[2] = test system: SK-MEL-28 human skin melanoma cells; assay: Resazurin; format: cell-based
[3] = Singlet oxygen sensitization quantum yield; format: physicochemical; settings: PF6 salts; for ΦΔ singlet oxygen quantum yield: air-saturated MeCN, excitation wavelength in brackets; for 1O2 quantum yield ΦΔ: MeCN
How it was run: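 ΦΔ was measured from ¹O₂ emission near 1276 nm, relative to [Ru(bpy)₃](PF₆)₂ (ΦΔ = 0.56 in aerated MeCN). Samples were 5–20 μM PF₆⁻ salts in air-bubbled, CaH₂-distilled MeCN. Excitation was at the longest wavelength maximising 1268 nm emission. Absorbance and refractive index corrections were applied, in triplicate.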

SK-MEL-28 cells [4] = assay: Resazurin; format: cell-based, human
How it was run: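 SK-MEL-28 cells were equilibrated at 1% O₂ for 2–3 h before dosing and kept hypoxic for at least 16 h. During illumination plates were sealed with qPCR films (about 20 °C, ≤1.5 h). Light was cool white (400–700 nm), green (523 nm) or red (633 nm) at 20 mW cm⁻² to 100 J cm⁻². Cells recovered in normoxia before the resazurin read. PI was dark EC50/light EC50.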

SK-MEL-28 cells [5] = assay: Os-4T interassay repeats, resazurin, hypoxia; format: cell-based, human
How it was run: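 Hypoxic (1% O₂) SK-MEL-28 phototoxicity was read by resazurin across repeats under three light conditions. Repeat 0 was run in 96-well plates; repeats 1–5 were run within a month in 384-well plates. Plate maps, pipette tips and seed stock (repeats 4–5) were varied, and overhead lights were off in repeat 5. Cells were at passages 10–15, with three replicates per repeat.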

[6] = test system: B16-F10 murine melanotic melanoma cells; assay: External validation; format: cell-based
How it was run: (§1)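 SK-MEL-28 and B16-F10 cells (B16-F10 grown in DMEM) in log phase were seeded and dosed with 1 nM–300 μM test compound diluted in DPBS (<1.2% v/v DMSO). Plates were irradiated 15–22 h after dosing with broadband projector visible light or a red 630 nm LED panel (33–40 mW cm⁻², 100 J cm⁻²). Resazurin was read at 48 h (530/620 nm). PI was dark EC50/light EC50.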

SK-MEL-28 cells [7] = assay: NIR 733 nm photocytotoxicity, normoxia; format: cell-based, human; settings: read-out: EC50 with 733 nm light, 100 J cm^–2, 5 mW cm^–2
How it was run: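 Normoxic SK-MEL-28 monolayers in 384-well plates were illuminated with a 733 nm laser through a frontal diffuser (5 mW cm⁻², 100 J cm⁻²), with sham-treated dark controls. Viability was read by resazurin and EC50 was taken from the dose–response curve.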

SK-MEL-28 cells [8] = assay: Sulforhodamine B; format: cell-based, human; settings: SRB, hypoxia, across light treatments
[9] = test system: SK-MEL-28 human amelanotic melanoma cells; assay: External validation; format: cell-based; settings: SK-MEL-28, external validation
How it was run: as §1

female C57BL/6J mice = assay: Maximum tolerated dose in mice; format: in vivo; settings: ip doses above 100 mg kg^–1 (100, 125, 200); behaviour resolved after 2 h
SK-MEL-28 cells [10] = assay: NIR 753 nm photocytotoxicity on Modulight ML8500; format: cell-based, human; settings: 10 μM, 300 mW cm^–2, 200*2 (≥400) J cm^–2, resazurin
How it was run: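 SK-MEL-28 wells were illuminated one by one with a 753 nm laser at a constant 300 mW cm⁻² over 0–400 J cm⁻², at 37 °C and 5% CO₂. Viability was read by resazurin relative to dark wells, in triplicate.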

SK-MEL-28 cells [11] = assay: Os-4T interassay repeats, resazurin, normoxia; format: cell-based, human
[12] = aerated MeCN; cited from earlier work
[13] = read-out: EC50 ± SEM Dark, normoxia 18.5–21% O2, no light
[14] = read-out: visible EC50, normoxia, visible light 100 J cm^–2

solubility in high ionic strength solvents [1]: > 300 µM | EC50 [2, 13]: 158000 nM
Compound: [Cl-].[Cl-].[Os+2].c1cnc2c(c1)ccc1cccnc12.c1cnc2c(c1)ccc1cccnc12.c1cnc2c(c1)ccc1cccnc12 [[Os(phen)3]Cl2, reference compound]
PI regardless of wavelength ([2]; normoxia, visible, green or red): 2–4

Compound: [Os(phen)2(IP-1T)]^2+ [Os-1T]
ΦΔ singlet oxygen quantum yield [3]: 0.42 [473]

EC50 [2, 13]: 35700 nM
Compound: [Os(phen)2(IP-2T)]^2+ [Os-2T]
ΦΔ singlet oxygen quantum yield [3]: 0.49 [472]

Compound: [Os(phen)2(IP)]^2+ [Os-0T]
ΦΔ singlet oxygen quantum yield [3]: 0.43 [473]

Compound: [Os(phen)2(IP-3T)]^2+ [Os-3T]
1O2 quantum yield ΦΔ [3]: 51% | ΦΔ singlet oxygen quantum yield [3]: 0.51 [525] | PI Green ([2]; normoxia, dark EC50/green 523 nm EC50): 103 | PI Visible (phototherapeutic index) ([2]; normoxia, dark EC50/visible EC50): 369 | EC50 [2, 14]: 153 nM

Compound: [Os(phen)2(IP-4T)]^2+ [Os-4T]
PI Green (SK-MEL-28 cells [4]; hypoxia 1% O2, dark EC50/green EC50): 91 and > 90 | PI Visible (SK-MEL-28 cells [4]; hypoxia 1% O2, dark EC50/visible EC50): > 90 | EC50 (SK-MEL-28 cells [4]; read-out: light EC50 values in hypoxia, hypoxia 1% O2, across visible, green, red light): 651 to 835 nM | PI range across repeats and three light conditions (SK-MEL-28 cells [5]; hypoxia 1% O2): 32 to 167 | average hypoxic PI across the three light conditions (SK-MEL-28 cells [5]; hypoxia 1% O2, repeat 3 excluded): 90 | PI Visible ([6]; B16-F10, dark EC50/visible EC50): > 20 000 and > 10^4 | EC50 ([6]; read-out: visible EC50, B16-F10, external validation): 15 nM | 1O2 quantum yield ΦΔ [3]: 95% | ΦΔ singlet oxygen quantum yield [3]: 0.95 [525] | EC50 (SK-MEL-28 cells [7]): 803 nM | total growth inhibition (TGI), light-treated samples (SK-MEL-28 cells [8]): 140 to 170 nM | EC50 ([2]; read-out: EC50 with green light, normoxia, green 523 nm, 100 J cm^–2): 1 nM | EC50 ([2]; read-out: EC50 with red light, normoxia, red 633 nm, 100 J cm^–2): 10 nM | EC50 [2, 13]: 65100 nM | EC50 [2, 14]: 0.018 nM | EC50 ([9]; read-out: red EC50): 9.44 nM | EC50 ([9]; read-out: visible EC50): 2.91 nM | observed clinical toxicity (female C57BL/6J mice): mild toxicity | reduction of relative cell viability compared to dark (SK-MEL-28 cells [10]): 14% | EC50 (SK-MEL-28 cells [11]; read-out: EC50 range over repeats, green, normoxia): 1.16 to 25.4 nM | EC50 (SK-MEL-28 cells [11]; read-out: EC50 range over repeats, red, normoxia): 10 to 46.2 nM | EC50 (SK-MEL-28 cells [11]; read-out: EC50 range over repeats, visible, normoxia): 0.0178 to 8.91 nM | EC50 (SK-MEL-28 cells [11]; read-out: average dark EC50 across repeats, either oxygen condition (normoxia and hypoxia), <7% variation): 62800 nM | EC50 (SK-MEL-28 cells [11]; read-out: average normoxic EC50, green, normoxia, repeats): 11.7 nM | EC50 (SK-MEL-28 cells [11]; read-out: average normoxic EC50, red, normoxia, repeats): 30.8 nM | EC50 (SK-MEL-28 cells [11]; read-out: average normoxic EC50, visible, normoxia, repeats): 1.62 nM

Compound: F[P-](F)(F)(F)(F)F.F[P-](F)(F)(F)(F)F.[Ru+2].c1ccc(-c2ccccn2)nc1.c1ccc(-c2ccccn2)nc1.c1ccc(-c2ccccn2)nc1 [[Ru(bpy)3](PF6)2]
ΦΔ singlet oxygen quantum yield (standard) [12]: 0.56
